Measured values published in ChEMBL document CHEMBL1136968, “Structurally simple inhibitors of lanosterol 14alpha-demethylase are efficacious in a rodent model of acute Chagas disease” (J Med Chem, 2009).
Active and inactive are the calls of the source. No cut-off for these calls is given here.

Key:
[1] = Cmax in Trypanosoma cruzi infected BALB/c mouse model of acute Chagas disease at 50 mg/kg, po administered as single dose; format: ADME, organism-based; design: dose 50 mg/kg, route oral; settings: in vivo
Summary of the method: (§1)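 BALB/c females, 7–8 weeks, ~20 g, groups of three; single oral gavage at 50 mg/kg, given as a 10 mg/ml suspension in 20% (w/v) hydroxypropyl beta-cyclodextrin, 100 µL. Tail blood (40 µL) taken at timed intervals into heparinized capillaries. Plasma was separated, frozen and analysed later. Sampling ran to 5 hr. Values are averages from 3 mice.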

Mus musculus [2] = assay: Toxicity in Trypanosoma cruzi Tulahuen infected BALB/c mouse model of acute Chagas disease assessed as mouse survival at 50 mg/kg, po administered twice daily 7 days after parasite infection for 21 days measured 100 days postinfection; format: organism-based; design: dose 50 mg/kg, route oral; settings: in vivo, 2400 h
Summary of the method: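 Subcutaneous infection of female BALB/c mice (7–8 wk) with 1 × 10^4 Tulahuen trypomastigotes. Groups of 6 given oral gavage twice daily, days 7–27, in 20% (w/v) hydroxypropyl beta-cyclodextrin. Parasitemia followed by counting 50 high-power fields of 5 µL tail blood through day 97. Pre-morbid mice euthanized; survival and side effects recorded to termination at day 100.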

[3] = Tmax in Trypanosoma cruzi infected BALB/c mouse model of acute Chagas disease at 50 mg/kg, po administered as single dose; format: ADME, organism-based; design: dose 50 mg/kg, route oral; settings: in vivo; summary of the method: as §1
Trypanosoma cruzi [4] = assay: Antitrypanosomal activity against Trypanosoma cruzi Tulahuen amastigotes in mouse 3T3 cells by beta-galactosidase reporter gene assay; format: functional, organism-based; settings: NIH3T3
Summary of the method: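 Tulahuen strain (TCII lineage) grown as intracellular amastigotes in murine 3T3 fibroblasts in 96-well plates. EC50 determined from triplicate screens. Standard errors within assays stayed below 15%.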

Trypanosoma cruzi [5] = assay: (§2) Antitrypanosomal activity against Trypanosoma cruzi Tulahuen infected BALB/c mouse model of acute Chagas disease assessed as parasitemia burden in blood at 50 mg/kg, po administered twice daily 7 days after parasite infection for 21 days measured 100 days postinfection by PCR assay relative to untreated control; format: functional, organism-based; design: dose 50 mg/kg
Summary of the method: (§3)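 BALB/c females, 7–8 weeks, infected subcutaneously with 1 × 10^4 Tulahuen trypomastigotes; all were parasitemic by day 7. Groups of 6 were dosed by oral gavage twice daily on days 7–27 in 20% (w/v) hydroxypropyl beta-cyclodextrin, 100 µL per dose; vehicle group as control. Parasitemia was counted in 5 µL tail blood over 50 high-power fields through day 97. At day 100, 200 µL whole blood was tested by PCR.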

[6] = target: Sterol 14-alpha demethylase (Trypanosoma cruzi (strain CL Brener)) (UniProt Q7Z1V1); assay: Binding affinity to Trypanosoma cruzi lanosterol 14-alpha-demethylase expressed in Escherichia coli assessed as enzyme spectral change by difference spectroscopy
Chain of Sterol 14-alpha demethylase (Trypanosoma cruzi (strain CL Brener)) (Q7Z1V1 whole entry, looked up): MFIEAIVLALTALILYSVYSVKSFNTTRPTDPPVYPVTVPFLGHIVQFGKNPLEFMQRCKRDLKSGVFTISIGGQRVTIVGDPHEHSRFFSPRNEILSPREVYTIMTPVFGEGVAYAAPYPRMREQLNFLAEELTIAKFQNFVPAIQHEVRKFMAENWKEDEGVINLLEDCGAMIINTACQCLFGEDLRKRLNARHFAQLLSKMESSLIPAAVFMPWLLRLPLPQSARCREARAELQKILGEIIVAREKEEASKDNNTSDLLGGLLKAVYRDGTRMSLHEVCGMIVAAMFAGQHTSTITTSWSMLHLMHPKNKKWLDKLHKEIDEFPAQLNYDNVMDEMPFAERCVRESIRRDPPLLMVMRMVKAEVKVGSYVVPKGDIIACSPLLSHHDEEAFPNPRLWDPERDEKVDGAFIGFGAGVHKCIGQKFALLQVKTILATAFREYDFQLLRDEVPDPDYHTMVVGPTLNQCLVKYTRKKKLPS

[7] = target: Sterol 14-alpha demethylase (Trypanosoma cruzi (strain CL Brener), UniProt Q7Z1V1); assay: Binding affinity to Trypanosoma cruzi lanosterol 14-alpha-demethylase expressed in Escherichia coli assessed as equilibrium dissociation constant for enzyme-inhibitor complex by difference spectroscopy
Chain of Sterol 14-alpha demethylase (Q7Z1V1 whole entry): as the sequence (Q7Z1V1 whole entry, looked up) above

[8] = AUC (0 to 5 hrs) in Trypanosoma cruzi infected BALB/c mouse model of acute Chagas disease at 50 mg/kg, po administered as single dose; format: ADME, organism-based; design: dose 50 mg/kg, route oral; settings: in vivo; summary of the method: as §1
Mus musculus [9] = assay: Toxicity in Trypanosoma cruzi Tulahuen infected BALB/c mouse model of acute Chagas disease assessed as incidence of side effects at 50 mg/kg, po administered twice daily 7 days after parasite infection for 21 days; format: organism-based; design: dose 50 mg/kg, route oral; settings: in vivo; summary of the method: as §3
[10] = Toxicity against mouse 3T3 cells by resazurin assay; format: cell-based; settings: NIH3T3 cells
Summary of the method: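 Murine 3T3 fibroblasts screened separately from the parasites. Host-cell growth was quantified by resazurin read-out and EC50 determined.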

Trypanosoma cruzi [11] = assay: as §2, with “20” for “50”; format: functional, organism-based; design: dose 20 mg/kg
Summary of the method: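 Female BALB/c mice (7–8 wk) infected s.c. with 1 × 10^4 Tulahuen trypomastigotes; blood parasites seen by day 7. Groups of 6 dosed by oral gavage twice daily, days 7–27, in 20% (w/v) hydroxypropyl beta-cyclodextrin vehicle. Vehicle group as control. Mice sacrificed at day 100; 200 µL whole blood tested by PCR for T. cruzi; scored as positive mice per group.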

[12] = Terminal half life in rat; format: ADME, organism-based; settings: in vivo, read-out: beta t1/2 (converted)
[13] = Terminal half life in mouse; format: ADME, organism-based; settings: in vivo, read-out: beta t1/2 (converted)
[14] = Plasma concentration in mouse at 30 mg/kg, po after 1 hr; format: ADME, organism-based; design: dose 30 mg/kg, route oral
[15] = Half life in mouse at 30 mg/kg, po; format: ADME, organism-based; design: dose 30 mg/kg, route oral; settings: in vivo
Trypanosoma cruzi [16] = assay: Antitrypanosomal activity against Trypanosoma cruzi infected mouse model of acute Chagas disease assessed as parasitemia burden in blood at 50 mg/kg, po administered twice daily for 14 days relative to untreated control; format: functional

Structure (SMILES) | Cmax [1] [ng/mL] | Activity (Mus musculus [2]) | Tmax [3] [h] | EC50 (Trypanosoma cruzi [4]) [nM] | Activity (Trypanosoma cruzi [5]) | Activity [6] | Kd [7] [nM] | AUC(0-t) at 4 h [8] [ng·h/mL] | Activity (Mus musculus [9]) | EC50 [10] [nM] | Activity (Trypanosoma cruzi [11]) | half-life [12] [h] | half-life [13] [h] | concentration at 1 h [14] [µM] | half-life [15] [h] | Activity (Trypanosoma cruzi [16]) [%]
Nc1cc(-c2ccccc2)ccc1Cn1cncc1CNc1ccc(Cl)c(-c2ccccc2)c1 | 2400 | Non-toxic | 0.8 | 1.2 | inactive | Active | < 2200 | 6300 | Non-toxic | > 1000 |  |  |  |  |  | 
Nc1cc(-c2ccccc2)ccc1Cn1cncc1CNc1ccc(-c2nc3ccccc3s2)c(-c2ccccc2)c1 | 7200 | Non-toxic | 1.7 | 0.4 |  | Active | < 2200 | 28700 | Non-toxic | > 1000 | Active |  |  |  |  | 
CC[C@@H]([C@H](C)O)n1ncn(-c2ccc(N3CCN(c4ccc(OC[C@@H]5CO[C@@](Cn6cncn6)(c6ccc(F)cc6F)C5)cc4)CC3)cc2)c1=O [POSACONAZOLE] |  |  |  |  |  |  |  |  |  |  | Active | 7 | 7 |  |  | 
c1ccc(-c2ccc(Cn3cncc3CNc3ccc(-c4nc5ccccc5s4)c(-c4ccccc4)c3)cc2)cc1 |  |  |  | 7 |  |  |  |  |  | > 1000 |  |  |  | 16 | 4 | 1
